ABCB6 inh MLPCN – inhibitors of human ABC transporter ABCB6 | fluorescence ratio to DMSO, % at 10 µM | K562-ABCB6 porphyrin accumulation, flow cytometry, 1 h; active compounds read low | Q9NP58 | 360,000 compounds, 0.19% hits;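 active = fluorescence ratio to DMSO below 75%, the collection mean minus 3 SD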;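 note: signal is porphyrin accumulated inside mitochondria; 100% equals median channel fluorescence of DMSO control wells; lower ratio means ABCB6 inhibition with less porphyrin fluorescence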
Target sequence (Q9NP58 whole entry, looked up): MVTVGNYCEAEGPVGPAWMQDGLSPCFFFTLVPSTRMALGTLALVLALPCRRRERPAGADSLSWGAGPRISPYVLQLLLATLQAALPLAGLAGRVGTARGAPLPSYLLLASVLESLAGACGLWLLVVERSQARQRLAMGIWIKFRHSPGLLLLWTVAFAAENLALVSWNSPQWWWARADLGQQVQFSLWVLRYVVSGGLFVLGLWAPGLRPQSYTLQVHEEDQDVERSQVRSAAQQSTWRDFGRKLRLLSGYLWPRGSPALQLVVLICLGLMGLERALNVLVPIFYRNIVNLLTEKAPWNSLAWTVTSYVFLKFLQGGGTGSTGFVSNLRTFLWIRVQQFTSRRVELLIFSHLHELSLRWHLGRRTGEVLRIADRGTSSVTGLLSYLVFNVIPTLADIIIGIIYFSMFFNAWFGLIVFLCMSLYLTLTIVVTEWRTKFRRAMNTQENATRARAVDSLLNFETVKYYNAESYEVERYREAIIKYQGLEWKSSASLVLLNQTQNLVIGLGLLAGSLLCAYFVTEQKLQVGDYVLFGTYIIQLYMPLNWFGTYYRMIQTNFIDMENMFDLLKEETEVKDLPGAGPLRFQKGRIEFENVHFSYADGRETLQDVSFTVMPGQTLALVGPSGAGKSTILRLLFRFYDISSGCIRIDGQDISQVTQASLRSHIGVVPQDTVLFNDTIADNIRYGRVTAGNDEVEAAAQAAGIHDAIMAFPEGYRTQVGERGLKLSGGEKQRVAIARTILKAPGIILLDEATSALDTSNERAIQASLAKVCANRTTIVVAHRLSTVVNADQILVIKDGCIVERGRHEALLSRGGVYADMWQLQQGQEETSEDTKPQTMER
GAA850 FXN act – activators of GAA850 frataxin (FXN) promoter; HEK293 lucGAA850 FXN promoter luciferase reporter, 24 h; percent of 10 µM SAHA response; activation, % at 6 µM; 360,000 compounds, 0.56% hits;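 active = activation above the average of all compounds screened plus 3 SD, cutoff fixed separately per campaign, cut at about 7.5% in these data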;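 note: 0% = DMSO wells and 100% = 10 µM SAHA wells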
AHR activator – activates the human aryl hydrocarbon receptor. AID 2796. activation, % at 5 µM. P35869. AHR-responsive luciferase reporter cells, luminescence. 320,000 compounds, 2.5% hits; in the data active = activation above about 47%;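 note: 0% = vehicle wells and 100% = reference agonist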
STAT3 act – activators of IL-6 induced STAT3 signaling; U3A cells, IL-6 STAT3-luciferase reporter, luminescence; 100% = signal with IL-6 EC80 alone; activation (% of control), % at 5.6 µM; 190,000 compounds, 0.91% hits;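 active = activation above the screen-wide mean of compound activation plus 3 SD, cut at about 130% in these data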;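 note: 0% = background luminescence of wells with medium and substrate only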
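Test system: Human STAT1-deficient U3A cells with stable STAT3-luciferase reporter | Also added: Interleukin-6, 33 ng/mL | Timing: Compound pre-incubation 1 h before IL-6, then 6 h stimulation at 37 °C | Technique: Luciferase reporter luminescence | Read-out: Percent of IL-6-only median luminescence | Benchmarks: IL-6-only wells as 100% reference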
Starred values were filed as active, the others as inactive; . = not tested or not shown. This is a sample that favours compounds with a hit; in the whole collection about 3.3% have one here.

SMILES	ABCB6 inh MLPCN	GAA850 FXN act	AHR activator	STAT3 act
Nc1nc(CSc2n[nH]c(-c3ccccc3)n2)nc(Nc2ccccc2)n1	100	2	4	78
CS(=O)(=O)N1N=C(c2ccccc2)CC1c1cccs1 (stereo not given)	106	0	2	104
CC1=Nc2cc(C(=O)NCc3ccco3)ccc2Sc2ccc(C)cc21	102	3	2	134*
O=C(NNC(=O)c1ccccc1O)c1cc2ccccc2o1	121	2	68*	.
C(=N/n1c2ccccc2c2ccccc21)/c1ccco1	106	0	51*	91
COc1ccc(-c2cc(C(=O)Nc3ccc(C(N)=O)cc3)c3ccccc3n2)cc1OC	103	7	52*	105
Cc1cc2n(n1)C(c1ccco1)Nc1ccccc1-2 (stereo not given)	100	3	4	101
CS(=O)(=O)N1CCN(c2ccccc2NC(=O)c2ccc(Cl)cc2)CC1	89	-1	79*	98
Cc1ccc(CNc2ncnc3ccc(-c4ccoc4C)cc23)o1	97	-5	.	.
CC(=O)Nc1nn(C)c2nc3cc(C)ccc3cc12	104	0	71*	86
COc1cc(/C=C2\SC(=O)N(CCNC(=O)c3sc4cc(F)ccc4c3Cl)C2=O)cc(OC)c1OC	73*	-1	4	101
Clc1cccc(Nc2nc(-c3cccnc3)cs2)c1	95	6	55*	157*
COc1ccc(NC(=O)COc2cccc3c2CCN(C)C3=O)c(OC)c1	105	-1	77*	.
CCOC(=O)Cc1c(C)nc2c(-c3ccccc3)cnn2c1C	93	5	54*	98
COc1cc(C(=O)NC2CCCc3ccccc32)ccc1OCC(=O)Nc1ccc(F)cc1 (stereo not given)	104	-1	-3	100
CCN(CC)c1nc2c3c(nc4c(c3c1C#N)CC(=O)N4c1ccc(Cl)cc1)NC(C)=N2	114	-4	7	86
O=C(C1=C(O)C(=O)N(c2ncccn2)C1c1ccc(Cl)cc1)c1ccco1 (stereo not given)	112	-2	75*	124
CC1=CC(C)[C@H](/C=N/n2c(=O)[nH]c3c([nH]c4ccc(Br)cc43)c2=O)C(C)C1 (stereo not given in full)	96	1	17	107
C=CCNC(=S)N/N=C/c1ccc(-c2ccc(Cl)cc2Cl)o1	91	0	61*	.
COc1ccc(NC(=O)CCCN2C(=O)CCC2=O)cc1Cl	108	-3	1	104
Cc1ccc(Cn2ncc(Cl)c(Cl)c2=O)cc1	100	2	2	102
CCn1ncc(/C=N/NC(=O)c2cc(Cl)ccc2OC)c1C	97	2	76*	97
Cc1ccc(C(C)NC(=O)c2ccncc2)c(C)c1 (stereo not given)	94	2	6	.
O=C(/C=C/Nc1cccc(O)c1)c1ccccc1	104	-3	0	32
CC1Cc2nc(SCC(=O)Nc3nc4ccccc4s3)n(C)c(=O)c2S1 (stereo not given)	93	2	60*	91
SMILES	ABCB6 inh MLPCN	GAA850 FXN act	AHR activator	STAT3 act
Cn1c(/C(C#N)=C/Nc2ccccn2)nc2ccccc21	99	0	118*	108
COP(=O)(OC)C(Nc1ccc([N+](=O)[O-])cc1)c1ccccc1 (stereo not given)	98	0	-2	.
CCOc1ncccc1C(=O)Nc1nnc(C)s1	97	3	-3	100
CCOC(=O)N1CCN(S(=O)(=O)c2ccc(C(=O)NNc3nc4c(C)cc(C)cc4s3)cc2)CC1	97	-2	47*	102
Cc1ccsc1C(=O)OCc1nc2ccccc2c(=O)[nH]1	103	1	56*	98
Cc1cc(C)n(CCC(=O)N/N=C/c2c(O)ccc3ccccc23)n1	89	-6	62*	.
c1ccc(-c2csc(Nc3ccc4c(c3)OCCO4)n2)cc1	95	5	61*	95
COc1cccc(NC(=O)Nc2cc(C)ccc2OC)c1	104	-1	3	94
Cc1nc2[nH]c(=S)[nH]c(=O)c2nc1C	102	0	.	.
COC(=O)C1=C(C)N(Cc2cccnc2)C(=O)/C1=C\c1sccc1C	99	1	5	90
CC(=O)c1ccc(NC(=O)c2ccc(C)c(S(=O)(=O)N3CCOCC3)c2)cc1	96	3	-2	.
O=C(N/N=C/C=C/c1ccco1)c1cnccn1	99	2	4	.
CC(C)CC(=O)N1CCN(c2ccc([N+](=O)[O-])c(NCc3ccccc3)c2)CC1	98	1	48*	100
Clc1ccc2[nH]c3c(c2c1)CCc1cn[nH]c1-3	.	-2	96*	88
Cc1cc(C)n(-c2nc(NC(C)C)nc(NC(C)C)n2)n1	90	9.6*	3	105
COc1ccc(C(=O)c2c3ccc([N+](=O)[O-])cc3[n+]([O-])n2CCCC(N)=O)cc1	93	0	12	.
Cn1c(-c2sc(=S)n(-c3ccccc3)c2N)nc2ccccc21	99	2	19	133*
COc1cccc(C(=O)NCc2ccc3c(c2)OCO3)c1OC	98	3	.	.
Cc1[nH]c2ccccc2c1/C=N/NC(=O)c1ccccc1	96	4	68*	.
CC(=Nc1cccc(C)c1)c1sc2ccccc2c1O	85	5	45	138*
COc1ccc(NC(=O)c2cccnc2)cc1	99	4	0	.
CCC(C)(C)NC(=O)CN(C(=O)c1csnn1)c1ccccc1-c1ccccc1	97	-3	3	101
CC1CCCN(C(=O)COC(=O)Cc2c[nH]c3ccccc23)C1 (stereo not given)	95	4	15	.
CC(NC(=O)CNC(=O)c1sc2ccccc2c1Cl)c1cccnc1 (stereo not given)	98	1	1	.
CN(C)CCNC(=O)c1cccc2ccc(-c3ccc(-c4ccccc4)cc3)nc12	92	1	.	.
SMILES	ABCB6 inh MLPCN	GAA850 FXN act	AHR activator	STAT3 act
CC(C)(O)[C@H]1Cc2cc3ccc(=O)oc3cc2O1	96	5	0	.
COCc1cc(C)nc(SCC(=O)NC2CCCCC2C)c1C#N (stereo not given)	96	0	2	.
Cc1ccc(OCC(=O)N/N=C\c2c(C)n(C)c3ccccc23)c([N+](=O)[O-])c1	101	2	60*	94
O=C(CCCC(=O)OCC(Cl)=C(Cl)Cl)Nc1ccccc1	102	1	3	107
O=[N+]([O-])c1cccc(N/N=C/c2cccc3ccccc23)c1	91	5	61*	94
COc1ccc(/C=C2\Cc3ccccc3C2=O)cc1OC	85	7	.	.
COCOc1ccc(-c2ncc(OC)nc2NC(=O)c2ccsc2)cc1	91	2	.	.
COc1ccc(-c2[nH]ncc2/C=N\NC(=O)c2ccc(Br)o2)cc1OC	93	4	60*	.
O=c1oc2ccccc2cc1-c1nc2c(s1)CCCC2	103	0	95*	42
CCOC(=O)CN1C(=O)C(O)=C(C(C)=O)C1c1ccc(F)cc1 (stereo not given)	92	-1	1	100
C(=N\n1c2ccccc2c2ccccc21)/c1ccccc1	99	2	65*	104

Assay outcomes deposited in PubChem by several laboratories.
